Data set [1] is described as follows: Clearance in Sprague-Dawley rat at 0.5 mg/kg, iv. The class given is ADME, organism-based. The arrangement: dose 0.5 mg/kg, route intravenous. The following applies: in vivo.
In the next data set the test system is LLC-PK1. The data set can be described thus: Efflux ratio of permeability from […] side in pig LLC-PK1 cells over expressing human MDR1. The class given is ADME, cell-based, Sus scrofa. In short, it runs like this:
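Pig kidney LLC-PK1 cells expressing human MDR1. Compound tested in the presence of 0.1% BSA. Apparent permeability was measured in both the apical-to-basolateral and basolateral-to-apical directions.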

Data set [2] addresses Sodium channel protein type 5 subunit alpha (Homo sapiens, UniProt Q14524). As to the kind of experiment: Antagonist activity at partially inactivated human sodium channel Nav1.5 expressed in human HEK293 cells by patch-clamp electrophysiological assay. The class given is functional, cell-based.
In data set [3] the target is Voltage-gated inwardly rectifying potassium channel KCNH2 (Homo sapiens, UniProt Q12809). The data set can be described thus: Displacement of dofetilide from human ERG.
Data set [4] in a line: Volume of distribution at steady state in Sprague-Dawley rat at 0.5 mg/kg, iv. It counts as ADME, organism-based. The arrangement: dose 0.5 mg/kg, route intravenous. The following applies: in vivo, read-out: Vdss.
For data set [5], the target named is T1, Sodium channel protein type 9 subunit alpha (Homo sapiens, UniProt Q15858). As to the kind of experiment: Antagonist activity at non-inactivated human sodium channel Nav1.7 expressed in human HEK293 cells by manual patch-clamp electrophysiological assay. It counts as functional, cell-based. In short, it runs like this: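 Manual electrophysiology on fully noninactivated hNav1.7 with holding voltage set to -140 mV. […] Values are the average of at least two determinations.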

In data set [6] the target is T1, Sodium channel protein type 9 subunit alpha. The data set can be described thus: Antagonist activity at 20% inactivated human sodium channel Nav1.7 expressed in human HEK293 cells by manual patch-clamp electrophysiological assay. The class given is functional, cell-based. In short, it runs like this: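 Manual electrophysiology on hNav1.7; holding voltage set, and adjusted as needed during the experiment, to give steady 20% inactivation. […] Values are the average of at least two determinations.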

Another data set relates to MDR1 (P-gp). The data set can be described thus: Apparent permeability across pig LLC-PK1 cells over expressing human MDR1 at 5 uM in presence 0.1 % BSA. It counts as ADME, cell-based, Sus scrofa. In short, it runs like this: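 MDR1-LLC-PK1 pig kidney cells expressing human MDR1. Compound tested at 5 µM with 0.1% BSA. Permeability is the average of the apical-to-basolateral and basolateral-to-apical apparent permeability values.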

Data set [7] is described as follows: Solubility of the compound in phosphate buffer saline. The class given is physicochemical. The following applies: phosphate buffered saline.
Data set [8] can be described thus: Solubility of the compound in 0.01 N HCl. It counts as physicochemical.
The target in data set [9] is T1, Sodium channel protein type 9 subunit alpha. As to the kind of experiment: Antagonist activity at 20% inactivated human sodium channel Nav1.7 expressed in human HEK293 cells by patch-clamp electrophysiological assay. It counts as functional, cell-based. In short, it runs like this: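 Automated PatchXpress electrophysiology on hNav1.7 channels with an average 20% contribution from inactivated channels. Dose-response curves built from single-concentration tests on many cells. IC50 is the average of at least two determinations.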

A short description of data set [10]: Half life in Sprague-Dawley rat at 0.5 mg/kg, iv. The arrangement: dose 0.5 mg/kg, route intravenous. The following applies: in vivo. It counts as ADME, organism-based.
Data set [11] can be described thus: Solubility of the compound in simulated intestinal fluid. It counts as physicochemical.
Data set [12] can be described thus: Ratio of drug level in brain to plasma in ip dosed rat. It counts as ADME, organism-based. The following applies: brain and plasma, read-out: BPR.
The species named for data set [13] is Rattus norvegicus. The data set can be described thus: Toxicity in rat assessed as reduction in total basic movement by open field test. It counts as organism-based. The arrangement: scale not given: the % may be the effect or the level left. To be noted: in vivo.
The species named for data set [14] is Rattus norvegicus. As to the kind of experiment: Toxicity in rat assessed as complete reduction in rearing behavior by open field test. It counts as organism-based. The arrangement: scale not given: the % may be the effect or the level left. To be noted: in vivo.
Data set [15] concerns Liver microsomes. As to the kind of experiment: Metabolic stability in rat liver microsomes after 15 mins. The following applies: 0.25 h. The class given is ADME, Microsome.
Data set [16] has as its system Liver microsomes. The data set can be described thus: Metabolic stability in human liver microsomes after 15 mins. It counts as ADME, Microsome. To be noted: 0.25 h.
In the next data set the test system is Hepatocyte. As to the kind of experiment: Drug metabolism in rat hepatocytes assessed as glucuronide adduct formation at 18.7 mins. The class given is ADME, cell-based. The following applies: 0.311667 h.

Values after ≈ are worked out from the molar mass of the structure shown.

T1 sequence (Q15858 whole entry): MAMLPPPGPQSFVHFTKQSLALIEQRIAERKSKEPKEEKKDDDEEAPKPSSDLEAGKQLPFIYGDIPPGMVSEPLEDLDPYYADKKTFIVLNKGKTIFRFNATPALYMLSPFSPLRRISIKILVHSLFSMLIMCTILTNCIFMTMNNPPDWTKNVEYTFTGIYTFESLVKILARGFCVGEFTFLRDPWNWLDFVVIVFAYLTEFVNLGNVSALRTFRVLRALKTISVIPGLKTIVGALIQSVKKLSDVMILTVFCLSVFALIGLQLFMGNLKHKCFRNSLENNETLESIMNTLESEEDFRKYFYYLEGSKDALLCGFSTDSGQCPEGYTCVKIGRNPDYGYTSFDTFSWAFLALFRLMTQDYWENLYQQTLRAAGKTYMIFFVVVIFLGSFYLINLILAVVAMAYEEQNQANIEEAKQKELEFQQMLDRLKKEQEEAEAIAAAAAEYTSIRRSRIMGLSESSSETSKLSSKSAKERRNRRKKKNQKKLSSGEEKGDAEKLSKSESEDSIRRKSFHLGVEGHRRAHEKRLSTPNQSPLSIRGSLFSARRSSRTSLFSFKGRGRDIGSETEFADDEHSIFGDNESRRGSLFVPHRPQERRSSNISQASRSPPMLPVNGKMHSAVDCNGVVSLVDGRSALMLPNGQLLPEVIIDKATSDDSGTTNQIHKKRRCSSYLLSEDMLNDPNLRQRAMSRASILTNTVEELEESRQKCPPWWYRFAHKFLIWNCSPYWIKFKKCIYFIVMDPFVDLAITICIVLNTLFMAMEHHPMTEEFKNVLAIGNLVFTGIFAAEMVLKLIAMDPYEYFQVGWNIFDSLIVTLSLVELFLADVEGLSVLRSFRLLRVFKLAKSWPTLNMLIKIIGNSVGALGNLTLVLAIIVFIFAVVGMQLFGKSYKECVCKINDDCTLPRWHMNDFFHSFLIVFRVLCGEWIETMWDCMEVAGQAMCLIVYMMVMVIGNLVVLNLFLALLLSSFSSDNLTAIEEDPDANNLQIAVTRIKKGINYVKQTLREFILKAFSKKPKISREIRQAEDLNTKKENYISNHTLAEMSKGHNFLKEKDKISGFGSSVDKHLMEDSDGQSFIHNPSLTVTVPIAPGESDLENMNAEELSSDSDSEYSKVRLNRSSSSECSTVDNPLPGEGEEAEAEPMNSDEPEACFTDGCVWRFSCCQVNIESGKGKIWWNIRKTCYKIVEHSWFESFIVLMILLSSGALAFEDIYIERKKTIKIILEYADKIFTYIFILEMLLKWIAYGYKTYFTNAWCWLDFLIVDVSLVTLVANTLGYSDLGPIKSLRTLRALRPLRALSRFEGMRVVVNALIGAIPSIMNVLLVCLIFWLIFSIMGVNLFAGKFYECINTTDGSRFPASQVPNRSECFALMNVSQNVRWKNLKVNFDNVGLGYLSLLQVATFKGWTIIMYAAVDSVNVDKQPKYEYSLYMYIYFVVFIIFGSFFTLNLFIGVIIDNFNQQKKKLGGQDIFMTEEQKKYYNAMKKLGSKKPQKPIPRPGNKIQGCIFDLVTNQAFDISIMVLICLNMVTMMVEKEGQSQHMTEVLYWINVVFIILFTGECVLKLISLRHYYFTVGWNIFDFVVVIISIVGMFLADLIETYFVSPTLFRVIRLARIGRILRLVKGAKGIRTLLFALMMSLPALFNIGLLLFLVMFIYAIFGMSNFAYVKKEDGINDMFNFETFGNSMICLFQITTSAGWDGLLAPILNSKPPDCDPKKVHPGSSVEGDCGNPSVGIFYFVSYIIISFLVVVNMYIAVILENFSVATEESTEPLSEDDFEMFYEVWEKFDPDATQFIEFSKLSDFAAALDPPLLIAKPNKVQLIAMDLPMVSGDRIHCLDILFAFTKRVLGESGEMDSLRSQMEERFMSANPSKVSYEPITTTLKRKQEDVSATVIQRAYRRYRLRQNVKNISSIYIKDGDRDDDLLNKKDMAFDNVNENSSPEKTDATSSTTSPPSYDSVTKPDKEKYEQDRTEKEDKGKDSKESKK
Sequence of Sodium channel protein type 5 subunit alpha (Q14524 whole entry): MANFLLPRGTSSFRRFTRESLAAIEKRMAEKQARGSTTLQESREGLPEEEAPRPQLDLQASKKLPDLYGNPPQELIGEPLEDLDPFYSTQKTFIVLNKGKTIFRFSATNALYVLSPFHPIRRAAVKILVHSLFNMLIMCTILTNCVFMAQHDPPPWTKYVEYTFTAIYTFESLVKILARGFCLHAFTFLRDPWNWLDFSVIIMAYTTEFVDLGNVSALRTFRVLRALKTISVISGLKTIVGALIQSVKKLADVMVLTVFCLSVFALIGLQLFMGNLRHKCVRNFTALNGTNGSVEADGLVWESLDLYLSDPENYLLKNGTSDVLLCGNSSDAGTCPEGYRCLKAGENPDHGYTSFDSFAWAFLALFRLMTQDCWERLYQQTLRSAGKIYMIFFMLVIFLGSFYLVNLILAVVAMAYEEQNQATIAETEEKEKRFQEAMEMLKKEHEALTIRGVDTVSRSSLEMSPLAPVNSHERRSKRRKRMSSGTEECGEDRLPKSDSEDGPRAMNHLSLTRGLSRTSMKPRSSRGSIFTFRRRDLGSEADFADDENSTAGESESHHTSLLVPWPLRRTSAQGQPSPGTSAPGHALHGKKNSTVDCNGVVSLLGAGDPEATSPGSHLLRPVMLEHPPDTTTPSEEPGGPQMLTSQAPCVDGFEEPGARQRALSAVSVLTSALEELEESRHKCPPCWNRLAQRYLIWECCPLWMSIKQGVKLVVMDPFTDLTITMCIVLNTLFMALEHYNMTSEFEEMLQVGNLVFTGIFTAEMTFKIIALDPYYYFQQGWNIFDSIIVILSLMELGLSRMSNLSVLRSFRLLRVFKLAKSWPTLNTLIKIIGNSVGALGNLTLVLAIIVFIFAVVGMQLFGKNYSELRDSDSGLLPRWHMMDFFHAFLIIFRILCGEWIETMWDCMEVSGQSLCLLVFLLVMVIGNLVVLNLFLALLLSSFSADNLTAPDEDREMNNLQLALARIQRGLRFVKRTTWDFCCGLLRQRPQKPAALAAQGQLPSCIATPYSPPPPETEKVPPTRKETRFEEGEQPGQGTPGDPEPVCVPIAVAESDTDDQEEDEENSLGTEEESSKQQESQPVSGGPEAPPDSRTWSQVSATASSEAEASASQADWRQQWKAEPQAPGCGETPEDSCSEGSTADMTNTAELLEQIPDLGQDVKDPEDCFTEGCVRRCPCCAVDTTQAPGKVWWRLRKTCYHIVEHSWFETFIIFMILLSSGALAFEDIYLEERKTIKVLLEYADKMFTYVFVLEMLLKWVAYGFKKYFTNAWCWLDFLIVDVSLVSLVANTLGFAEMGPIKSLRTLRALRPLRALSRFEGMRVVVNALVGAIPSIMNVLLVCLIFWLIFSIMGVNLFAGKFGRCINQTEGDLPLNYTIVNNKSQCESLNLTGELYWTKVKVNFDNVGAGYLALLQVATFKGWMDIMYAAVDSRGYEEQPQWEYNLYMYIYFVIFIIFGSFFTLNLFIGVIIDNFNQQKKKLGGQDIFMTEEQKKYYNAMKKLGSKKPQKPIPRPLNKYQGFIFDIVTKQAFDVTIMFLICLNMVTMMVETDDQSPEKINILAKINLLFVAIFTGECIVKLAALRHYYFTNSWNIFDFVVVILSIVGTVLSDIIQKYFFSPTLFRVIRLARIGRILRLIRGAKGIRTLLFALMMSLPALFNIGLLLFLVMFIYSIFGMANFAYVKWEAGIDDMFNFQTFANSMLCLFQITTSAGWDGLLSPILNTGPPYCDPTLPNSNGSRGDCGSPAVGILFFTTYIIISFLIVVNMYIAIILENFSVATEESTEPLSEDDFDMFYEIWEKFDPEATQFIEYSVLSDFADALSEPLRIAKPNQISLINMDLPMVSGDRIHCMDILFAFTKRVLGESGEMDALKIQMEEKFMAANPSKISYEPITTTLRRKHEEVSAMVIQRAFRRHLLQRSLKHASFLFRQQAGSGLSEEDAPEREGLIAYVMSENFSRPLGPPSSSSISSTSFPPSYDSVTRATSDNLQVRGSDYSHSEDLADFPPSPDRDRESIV
Sequence of Voltage-gated inwardly rectifying potassium channel KCNH2 (Q12809 whole entry): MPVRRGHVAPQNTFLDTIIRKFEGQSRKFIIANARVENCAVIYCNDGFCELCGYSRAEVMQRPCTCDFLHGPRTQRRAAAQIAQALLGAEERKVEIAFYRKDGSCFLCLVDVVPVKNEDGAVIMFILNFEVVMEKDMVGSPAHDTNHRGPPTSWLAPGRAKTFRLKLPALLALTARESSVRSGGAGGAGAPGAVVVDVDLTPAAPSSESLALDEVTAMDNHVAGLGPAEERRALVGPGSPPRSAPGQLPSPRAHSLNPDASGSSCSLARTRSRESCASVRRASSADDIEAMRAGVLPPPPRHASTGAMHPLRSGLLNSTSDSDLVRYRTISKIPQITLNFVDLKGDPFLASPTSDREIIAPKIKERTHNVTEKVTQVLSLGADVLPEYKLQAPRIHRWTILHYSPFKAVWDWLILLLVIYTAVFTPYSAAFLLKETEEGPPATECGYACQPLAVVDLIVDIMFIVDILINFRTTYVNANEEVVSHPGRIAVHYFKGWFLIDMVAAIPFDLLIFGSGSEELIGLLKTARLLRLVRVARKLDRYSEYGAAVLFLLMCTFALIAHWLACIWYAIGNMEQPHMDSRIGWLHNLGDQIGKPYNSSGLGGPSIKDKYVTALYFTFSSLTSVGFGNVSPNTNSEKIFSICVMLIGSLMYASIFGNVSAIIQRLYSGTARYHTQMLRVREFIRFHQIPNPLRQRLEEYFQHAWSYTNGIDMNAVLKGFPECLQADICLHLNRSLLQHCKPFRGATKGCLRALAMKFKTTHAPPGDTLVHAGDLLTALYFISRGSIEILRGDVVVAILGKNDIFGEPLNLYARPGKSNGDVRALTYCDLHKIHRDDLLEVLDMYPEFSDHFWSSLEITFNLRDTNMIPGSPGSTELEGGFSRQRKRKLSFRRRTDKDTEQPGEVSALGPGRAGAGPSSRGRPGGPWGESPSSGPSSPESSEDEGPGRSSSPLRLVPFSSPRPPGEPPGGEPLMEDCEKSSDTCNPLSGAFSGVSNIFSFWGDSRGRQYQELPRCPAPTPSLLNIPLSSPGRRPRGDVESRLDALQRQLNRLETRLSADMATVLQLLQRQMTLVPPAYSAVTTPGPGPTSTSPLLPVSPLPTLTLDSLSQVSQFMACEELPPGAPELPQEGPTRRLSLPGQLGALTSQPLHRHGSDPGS

As to `CCCCCCCSc1nc(N)cc(=O)[nH]1`, the clearance in data set [1] is 108 mL/min/kg. For the same compound, the Ratio in the data set with LLC-PK1 is 1.1. The IC50 in data set [2] turned out to be 1200 nM; in data set [5], 1400 nM; in data set [6], 400 nM; in [9], 0.94 µM. Moreover, in data set [3], the inhibition constant (Ki) is > 15 µM. The Vd in data set [4] was determined as 1.3 L/kg. Also, the Papp at 5 µM with MDR1 (P-gp) was determined as 21 ×10⁻⁶ cm/s. The solubility was 2 µg/mL (≈ 8.29 µM) in data set [7], 3 µg/mL (≈ 12.4 µM) in data set [8] and 14 µg/mL (≈ 58 µM) in data set [11]. In data set [10], this compound showed a half-life of 15 min.

With `CC(C)(C)c1ccc(CSc2nc(O)cc(=O)[nH]2)cc1`, the IC50 in data set [9] is > 30 µM.

On to `CC(C)(C)c1ccc(CSc2nccc(=O)[nH]2)cc1`, for which the IC50 in data set [9] is > 30 µM.

`N#Cc1ccc(CSc2nc(N)cc(O)n2)cc1`: the IC50 in data set [9] is > 30 µM.

Regarding `Cn1c(SCc2ccc(C(C)(C)C)cc2)nc(N)cc1=O`, the clearance in data set [1] is 18.3 mL/min/kg. Moreover, in the data set with LLC-PK1, the Ratio was determined as 1. Moreover, the Kp in [12] was found to be 3.3. Moreover, the IC50 worked out at 200 nM in [2], 500 nM in data set [5], 80 nM in [6] and 0.42 µM in [9]. For the same compound, the Ki in [3] was > 15 µM. Moreover, in [4], the Vd worked out at 2.6 L/kg. Also, in the data set on MDR1 (P-gp), the Papp at 5 µM worked out at 16 ×10⁻⁶ cm/s. Moreover, the solubility in data set [7] was 10 µg/mL (≈ 33 µM); in [8] it was 1 µg/mL (≈ 3.3 µM); in data set [11], 14 µg/mL (≈ 46.1 µM). The Activity in the data set listed under Rattus norvegicus [13] was 81%; in the data set listed under Rattus norvegicus [14], 98%. Also, the half-life in data set [10] is 234 min.

`Nc1cc(=O)[nH]c(SCc2ccc(OC(F)(F)F)cc2)n1`: in data set [9], the IC50 amounted to 2.2 µM.

Take `Cn1c(N)cc(=O)nc1SCc1ccc(C(C)(C)C)cc1`: the IC50 in data set [9] is > 30 µM.

On to `COc1cc(N)nc(SCc2ccc(C(C)(C)C)cc2)n1`, for which the IC50 in data set [9] is > 30 µM.

`CC(C)(C)c1ccc(CSc2nc3[nH]cnc3c(=O)[nH]2)cc1`: the IC50 in data set [9] was > 30 µM.

Compound `CC(C)(C)OC(=O)Nc1cc(=O)[nH]c(SCc2ccc(C(C)(C)C)cc2)n1` returned an IC50 in data set [9] of 7.8 µM.

`CC(C)(C)c1ccc(CSc2nc(NS(C)(=O)=O)cc(=O)[nH]2)cc1`: in data set [9], the IC50 is > 30 µM.

Consider `CC(C)CSc1nc(N)cc(=O)[nH]1`, for which the IC50 in data set [9] is > 30 µM.

Compound `CC(C)(C)c1ccc(CSc2nc(NC(=O)C3CC3)cc(=O)[nH]2)cc1` yielded an IC50 in [9] of 2.5 µM. In addition, the Stability result with Liver microsomes [15] and in the data set on Liver microsomes [16] was “Unstable” throughout.

Compound `CC(=O)Nc1cc(=O)[nH]c(SCc2ccc(C(C)(C)C)cc2)n1` gave an IC50 in [9] of 1.2 µM. Also, the Stability result in the data set with Liver microsomes [15] and in the data set with Liver microsomes [16] was “Unstable” in each case.

As to `Nc1cc(=O)[nH]c(SCc2ccc(Cl)cc2)n1`, the IC50 in data set [9] stood at 4.7 µM.

On to `CC(C)(C)c1ccc(CSc2nc(N)cc(O)n2)cc1`, for which the clearance in data set [1] was 85 mL/min/kg. Moreover, in the data set on Hepatocyte, the Drug metabolism result was “Active”. The IC50 in data set [2] is 300 nM; in [5], 2200 nM; in data set [6] it was 340 nM; in data set [9], 0.68 µM. The Vd in data set [4] is 7.9 L/kg. In addition, the Papp at 5 µM in the data set with MDR1 (P-gp) is 27 ×10⁻⁶ cm/s. The results for the solubility in data set [7], in data set [8] and in data set [11] were 5 µg/mL (≈ 17.3 µM), 4 µg/mL (≈ 13.8 µM) and 67 µg/mL (≈ 232 µM), respectively. In data set [10], this compound gave a half-life of 162 min.

Take `CC(C)(C)c1ccc(CSc2nc(N)c(N)c(=O)[nH]2)cc1`: the IC50 in [9] was > 30 µM.

On to `CC(C)(C)c1ccc(CSc2nc(N)c(Cl)c(=O)[nH]2)cc1`, for which it took 4.3 µM to reach half-maximal inhibition in data set [9] (IC50).

For the compound `CS(=O)(=O)c1ccc(CSc2nc(N)cc(=O)[nH]2)cc1`, the IC50 in [9] is > 30 µM.

(Values after ChEMBL document CHEMBL1938353, “Discovery and optimization of aminopyrimidinones as potent and state-dependent Nav1.7 antagonists” (Bioorg Med Chem Lett, 2012).)
